Measurements: ChEMBL document CHEMBL1240449, “Tricyclononene carboxamide derivatives as novel anti-HIV-1 agents” (Eur J Med Chem, 2010)

Key:
[1] = system: Human immunodeficiency virus 1; experiment: Antiviral activity against R5 tropic HIV1 BaL infected in human CEMx174 5.25M7 cells after 3 days by luciferase assay; assay type: functional, organism-based; details: Human immunodeficiency virus 1, BaL, CEMx174 5.25M7, 72 h
Summary of the method: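 Compound at graded concentrations, in triplicate, preincubated with an equal volume of HIV-1 Bal (MOI 0.01) at 37 °C for 30 min. CEMx174 5.25M7 cells (5 × 10⁵/mL; CD4+, CXCR4+, CCR5+) were then added. After overnight culture the medium was replaced. On day 3 the cells were lysed and luciferase activity read. IC50 from percent inhibition by CalcuSyn.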

[2] = Cytotoxicity against human CEMx174 5.25M7 cells after 4 days by XTT assay; assay type: cell-based
Summary of the method: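 Graded compound concentrations added to an equal volume of CEMx174 5.25M7 cells (5 × 10⁵/mL) and incubated 4 days at 37 °C. XTT (1 mg/mL) containing 0.02 mM PMS was added and absorbance read at 450 nm after 4 h. CC50 by CalcuSyn.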

[3] = molecular target: Human immunodeficiency virus type 1 integrase (Human immunodeficiency virus 1, UniProt Q7ZJM1); experiment: Inhibition of HIV1 integrase after 1 hr
Human immunodeficiency virus type 1 integrase, sequence (Q7ZJM1 whole entry): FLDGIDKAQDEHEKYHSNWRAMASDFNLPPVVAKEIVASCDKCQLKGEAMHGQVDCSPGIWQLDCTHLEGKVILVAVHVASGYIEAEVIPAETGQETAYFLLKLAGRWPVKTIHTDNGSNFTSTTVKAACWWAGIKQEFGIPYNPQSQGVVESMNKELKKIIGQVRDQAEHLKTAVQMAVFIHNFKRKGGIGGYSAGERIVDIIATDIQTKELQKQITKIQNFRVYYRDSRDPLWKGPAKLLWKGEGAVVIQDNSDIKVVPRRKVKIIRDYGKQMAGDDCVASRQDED
Summary of the method: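 Integrase (F185K/C280S IN1-288, expressed in E. coli) assayed in wells coated with a donor DNA duplex substrate. Final read-out by alkaline phosphatase at 405 nm, after PBS-Tween washes and 1% BSA at 37 °C for 40 min. ABPS included as control. IC50 by CalcuSyn.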

[4] = molecular target: Human immunodeficiency virus type 1 reverse transcriptase (Human immunodeficiency virus 1, UniProt Q72547); experiment: Inhibition of HIV1 reverse transcriptase after 1 hr by ELISA
[5] = Selectivity index, CC50 for human CEMx174 5.25M7 cells to IC50 for R5 tropic HIV1 BaL; assay type: functional
Summary of the method: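 Ratio of CC50 (XTT, CEMx174 5.25M7 cells, 4 days) to IC50 (HIV-1 Bal luciferase infection assay, day 3) in the same cell line.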

Protease = Protease (Human immunodeficiency virus 1, UniProt Q9YQ12); experiment: Inhibition of HIV1 recombinant protease
Protease, sequence (Q9YQ12 whole entry): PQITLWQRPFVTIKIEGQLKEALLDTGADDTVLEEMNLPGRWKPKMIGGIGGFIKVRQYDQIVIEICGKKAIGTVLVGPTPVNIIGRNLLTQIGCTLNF
Summary of the method: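 Recombinant HIV-1 protease, purified, in 0.1 mol/L sodium acetate pH 5.0 with 0.9 mol/L NaCl, 1 mmol/L DTT, 1 mmol/L EDTA and a fluorescent peptide substrate. Graded compound concentrations were preincubated in this buffer for 20 min at 37 °C, then enzyme was added to start the reaction. Percent inhibition and IC50 were calculated.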

Cc1cccc(C)c1C(=O)N1CCC(C(=O)NN2C(=O)C3C4C=CC(C5CC45)C3C2=O)CC1 (stereo not drawn)
IC50 ([1]; read-out: IC50): > 118 µM | CC50 at 96 h [2]: > 118 µM

O=C(NN1C(=O)[C@@H]2C3C=CC(C4CC43)[C@@H]2C1=O)c1ccc(Cn2cnc3ccccc32)cc1 (stereo partly drawn)
IC50 [3]: > 228 µM | IC50 [4]: > 457 µM | Selectivity Index [5]: 291.68 | IC50 ([1]; read-out: IC50): 0.41 µM | IC50 ([1]; read-out: pIC50 (converted)): 0.41 µM | IC50 (Protease): > 114 µM | CC50 at 96 h [2]: 120 µM

CN(CCCN1C(=O)C2C3C=CC(C4CC34)C2C1=O)Cc1ccccc1 (stereo not drawn)
Selectivity Index [5]: 2.76 | IC50 ([1]; read-out: IC50): 30.4 µM | IC50 ([1]; read-out: pIC50 (converted)): 30.4 µM | CC50 at 96 h [2]: 84 µM

O=C(NN1C(=O)[C@@H]2[C@@H]3C=C[C@@H]([C@H]4C[C@@H]34)[C@@H]2C1=O)c1ccc(C(F)(F)F)cc1 [TECOVIRIMAT]
IC50 ([1]; read-out: IC50): > 200 µM

O=C(NN1C(=O)[C@@H]2C3C=CC(C4CC43)[C@@H]2C1=O)c1ccc(COc2ccc(F)cc2)cc1 (stereo partly drawn)
Selectivity Index [5]: 0.94 | IC50 ([1]; read-out: IC50): 31.4 µM | IC50 ([1]; read-out: pIC50 (converted)): 31.5 µM | CC50 at 96 h [2]: 29.7 µM

Cc1nnc(C(C)C)n1-c1ccc(C(=O)NN2C(=O)C3C4C=CC(C5CC45)C3C2=O)cc1 (stereo not drawn)
IC50 ([1]; read-out: IC50): > 185 µM | CC50 at 96 h [2]: > 185 µM

O=C(N[C@H](C(=O)NN1C(=O)C2C3C=CC(C4CC34)C2C1=O)c1ccccc1)c1ccccc1 (stereo partly drawn)
Selectivity Index [5]: >1.17 | IC50 ([1]; read-out: IC50): 155 µM | IC50 ([1]; read-out: pIC50 (converted)): 155 µM | CC50 at 96 h [2]: > 181 µM

CC(C)CN(Cc1ccc(C(=O)NN2C(=O)[C@@H]3C4C=CC(C5CC54)[C@@H]3C2=O)cc1)c1ccccc1 (stereo partly drawn)
Selectivity Index [5]: 2.48 | IC50 ([1]; read-out: IC50): 13.2 µM | IC50 ([1]; read-out: pIC50 (converted)): 13.2 µM | CC50 at 96 h [2]: 32.7 µM

Cc1ccc(C)n1-c1ccc(C(=O)NN2C(=O)C3C4C=CC(C5CC45)C3C2=O)cc1 (stereo not drawn)
Selectivity Index [5]: 0.45 | IC50 ([1]; read-out: IC50): 7.8 µM | IC50 ([1]; read-out: pIC50 (converted)): 7.8 µM | CC50 at 96 h [2]: 3.54 µM

CCN(Cc1ccc(C(=O)NN2C(=O)[C@@H]3C4C=CC(C5CC54)[C@@H]3C2=O)cc1)c1ccccc1 (stereo partly drawn)
Selectivity Index [5]: 1 | IC50 ([1]; read-out: IC50): 57.2 µM | IC50 ([1]; read-out: pIC50 (converted)): 57.1 µM | CC50 at 96 h [2]: 57 µM

CN1CCN(Cc2ccc(C(=O)NN3C(=O)[C@@H]4C5C=CC(C6CC65)[C@@H]4C3=O)cc2)CC1 (stereo partly drawn)
IC50 ([1]; read-out: IC50): 82.8 µM | IC50 ([1]; read-out: pIC50 (converted)): 82.8 µM

O=C(N[C@@H](Cc1ccccc1)C(=O)NN1C(=O)C2C3C=CC(C4CC34)C2C1=O)c1ccccc1 (stereo partly drawn)
IC50 ([1]; read-out: IC50): 89.4 µM | IC50 ([1]; read-out: pIC50 (converted)): 89.3 µM

O=C(NN1C(=O)[C@@H]2C3C=CC(C4CC43)[C@@H]2C1=O)c1ccc(CN(Cc2ccccc2)c2ccccc2)cc1 (stereo partly drawn)
Selectivity Index [5]: 1.51 | IC50 ([1]; read-out: IC50): 17.1 µM | IC50 ([1]; read-out: pIC50 (converted)): 17.1 µM | CC50 at 96 h [2]: 25.5 µM

Cc1nc2ccccc2n1Cc1ccc(C(=O)NN2C(=O)[C@@H]3C4C=CC(C5CC54)[C@@H]3C2=O)cc1 (stereo partly drawn)
Selectivity Index [5]: 0.61 | IC50 ([1]; read-out: IC50): 1.68 µM | IC50 ([1]; read-out: pIC50 (converted)): 1.68 µM | CC50 at 96 h [2]: 1.02 µM

O=C(NN1C(=O)[C@@H]2C3C=CC(C4CC43)[C@@H]2C1=O)c1ccc(CN2CCN(c3ccncc3)C2=O)cc1 (stereo partly drawn)
IC50 ([1]; read-out: IC50): > 165 µM | CC50 at 96 h [2]: > 165 µM

O=C(Nc1ccccc1)c1ccc(CN2C(=O)C3C4C=CC(C5CC45)C3C2=O)cc1 (stereo not drawn)
Selectivity Index [5]: 7.72 | IC50 ([1]; read-out: IC50): 5.7 µM | IC50 ([1]; read-out: pIC50 (converted)): 5.7 µM | CC50 at 96 h [2]: 44 µM

O=C1C2C3C=CC(C4CC34)C2C(=O)N1CCC(=O)n1cnc2ccccc21 (stereo not drawn)
IC50 ([1]; read-out: IC50): > 221 µM | CC50 at 96 h [2]: > 221 µM

O=C(NN1C(=O)[C@@H]2C3C=CC(C4CC43)[C@@H]2C1=O)c1ccc(CNc2cccc(Cl)c2)cc1 (stereo partly drawn)
Selectivity Index [5]: 2.01 | IC50 ([1]; read-out: IC50): 13.3 µM | IC50 ([1]; read-out: pIC50 (converted)): 13.2 µM | CC50 at 96 h [2]: 27.8 µM

Cc1ccc(-c2ccc3c(c2)C=C(C(=O)Nc2ccc(C[N+](C)(C)C4CCOCC4)cc2)CCC3)cc1.[Cl-]
Selectivity Index [5]: 157.6 | IC50 ([1]; read-out: IC50): 0.05 µM | CC50 at 96 h [2]: 7.88 µM
